High-throughput results from PubChem.
Shown are actives, neighbours in structure and some others; about 4.9% of the full set was active somewhere.
STAT1 act = increases IFN-gamma driven STAT1 reporter signal; NIH 3T3 STAT1-luciferase reporter, luminescence; 100% = IFN-gamma alone, no compound; activation (% of control), % at 5.5 µM; 200,000 compounds, 2.6% hits; AID 932;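 active means activation above the screen-wide mean activation plus 3 SD, cut at about 130% in these data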;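 further: raw ratio to IFN-gamma control signal so 100% means no change and 0% no light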
STAT3 inh = STAT3 signaling inhibition; 190,000 compounds, 0.89% hits; U3A cells, IL-6 STAT3-luciferase reporter, luminescence; host cell line lacks STAT1; inhibition, % at 5.5 µM;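 active means inhibition above the mean inhibition across all screened compounds plus 3 SD, cut at about 44% in these data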;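 further: 0% = DMSO only wells and 100% = 100 µM nifuroxazide control wells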
NF-kB expr up = raises NF-kB expression in human neuronal cells. NF-kB reporter expression; hits give high values. fold change at 12.5 µM. 190,000 compounds, 1.6% hits. AID 1239; in the data active means fold change above about 3.3
APP 5'UTR act = activates APP 5'UTR luciferase reporter | SH-SY5Y APP 5'UTR luciferase reporter, luminescence; zero percent = DMSO vehicle wells | activation, % at 2 µM | 190,000 compounds, 1% hits;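 active means activation above a set limit, based on mean plus 3 SD of controls, cut at about 140% in these data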
STAT3 activator = increases IL-6 driven STAT3 reporter signal | U3A cells, IL-6 STAT3-luciferase reporter, luminescence; 100% = signal with IL-6 EC80 alone | activation (% of control), % at 5.6 µM | 190,000 compounds, 0.91% hits;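 active means activation above the screen-wide mean of compound activation plus 3 SD, cut at about 130% in these data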;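 further: 0% = background luminescence of wells with medium and substrate only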
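Assay system – human STAT1-deficient U3A cells with stable STAT3-luciferase reporter · Also added – IL-6 (33 ng/mL) · Schedule – compound 1 h, then IL-6 6 h at 37 °C · Technique – reporter luminescence signal · Evaluation – % activation versus median of IL-6-stimulated wells · Benchmarks – IL-6-only wells as 100% reference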
STAT1 blocker = inhibitors of IFN-gamma induced STAT1 signaling. NIH 3T3 STAT1-luciferase reporter, luminescence. inhibition, % at 5.5 µM. 200,000 compounds, 0.35% hits. AID 920;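 active means inhibition above a set limit, the mean inhibition across all tested compounds plus 3 SD, cut at about 34% in these data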;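 further: 0% = IFN-gamma with DMSO and 100% = IFN-gamma with 300 µM nifuroxazide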
Starred values were filed as active, the others as inactive; . = not tested or not shown.

SMILES | STAT1 act | STAT3 inh | NF-kB expr up | APP 5'UTR act | STAT3 activator | STAT1 blocker
O=c1c(Br)c(NCc2ccccc2)cnn1-c1ccc(F)cc1 | 129.3* | -10.3 | 1.85 | 20.8 | 120.0 | -34.1
COc1ccc(CN=C2NN=C(c3ccc(Cl)cc3)CS2)cc1 | 143.7* | -6.7 | 2.83 | 7.6 | 106.7 | -48.9
Cc1cc(C)nc(Nc2n[nH]c(-c3ccccc3C)n2)n1 | 135.3* | 10.7 | 2.71 | 94.2 | 91.3 | -37.5
COc1ccc(-n2nc3cc(C)c(NC(=O)C(C)C)cc3n2)cc1 | 139.2* | 25.9 | 1.12 | 83.0 | 79.3 | -42.8
Cc1ccc(OC(=O)c2cccc(S(=O)(=O)N(C)C)c2)c(-n2nc3ccccc3n2)c1 | 111.5 | -1.3 | 2.84 | 31.6 | 98.5 | -12.4
COc1cccc(NC(=O)C(=O)NCc2ccncc2)c1 | 128.6* | 10.3 | 1.17 | 26.1 | 96.9 | -32.6
Cc1cc(N)n2ncc(-c3ccc(F)cc3)c2n1 | 139.6* | -14.7 | 1.74 | 84.1 | 116.6 | -42.8
O=C(/C=C\Nc1cccc(F)c1)c1ccc2c(c1)OCO2 | 63.3 | 95.7* | 2.27 | 196.0* | 21.1 | 51.5*
O=C(OCC1CC(c2ccccc2)=NO1)c1ccc(Cl)cc1 (stereo not drawn) | 98.7 | 1.4 | 1.06 | 8.8 | 102.8 | 1.5
Cc1ccc(/C=C/c2nnc(-c3ccccc3)o2)cc1 | 105.8 | 32.3 | 2.33 | 16.2 | 77.6 | -6.5
O=C(NCc1ccccc1)c1cccc(COc2ccccc2Cl)c1 | 108.3 | -11.0 | 1.8 | 111.9 | 115.3 | -9.1
Cn1c(=O)oc2cc(S(=O)(=O)N3CCCC(C(=O)Nc4ccccn4)C3)ccc21 (stereo not drawn) | 93.9 | 13.0 | 0.98 | 3.3 | 93.3 | 6.7
Cc1ccc(NC(=O)CN2C(=O)C3C4C=CC(C4)C3C2=O)cc1S(=O)(=O)N(C)C (stereo not drawn) | 100.3 | 2.5 | 1.09 | -54.9 | 97.2 | -0.3
O=C(CSc1ncnc2nc[nH]c12)Nc1nnc(SCc2ccc(Cl)c(Cl)c2)s1 | 91.7 | 7.9 | 1.23 | 20.9 | 97.3 | 6.2
Cc1ccc(CN2CCNC(=O)C2CC(=O)NCC(F)(F)F)o1 (stereo not drawn) | 99.2 | 2.0 | 1.07 | 2.6 | 100.3 | -1.1
Cc1ccnc(NC(=S)NC(=O)c2ccco2)c1 | 130.1* | 9.2 | 4.66* | 149.0* | 100.8 | -33.4
N/C(=N\OC(=O)c1cccc2ccccc12)c1cccc([N+](=O)[O-])c1 | 106.3 | 23.8 | 1.36 | 17.6 | 88.9 | -7.0
CC(=O)NC(=S)Nc1ccc(N2CCOCC2)c(S(=O)(=O)Nc2cc(Cl)ccc2Cl)c1 | 93.6 | 2.7 | 1.19 | 5.7 | 101.8 | 4.2
COc1ccc(OC)c(-c2nc3cc4ccccc4cc3nc2-c2ccccc2)c1 | 96.5 | -4.1 | 0.75 | 16.2 | 101.3 | 6.0
COc1ccc(OC)c(-c2csc(N3CCC(c4ccccc4)CC3)n2)c1 | 103.8 | 6.9 | 1.94 | 5.9 | 97.3 | -6.1
CCCCNc1ncnc2c1cnn2-c1ccccc1 | 134.2* | 26.7 | 5.65* | 101.8 | 83.5 | -37.6
Oc1ccc(CN2CCN(Cc3ccccc3)CC2)c2cccnc12 | 102.3 | 5.6 | 5.98* | 11.6 | 98.6 | -2.5
COc1ccc(NC(=S)Nc2ccc3snnc3c2)cc1 | 109.0 | 10.9 | 1.4 | 40.9 | 93.5 | -11.9
Cc1ccc2nc(-c3ccc(N4C(=NC(=O)CCC(=O)O)SC5CS(=O)(=O)CC54)cc3)sc2c1 (stereo not drawn) | 134.4* | -4.8 | 1.04 | 55.7 | 103.7 | -37.9
COc1ccc(Nc2nnc(SCC(=O)/C=C3/N(C)c4ccccc4C3(C)C)s2)cc1 | 91.5 | 16.5 | 1.45 | -1.8 | 86.0 | 9.5
SMILES | STAT1 act | STAT3 inh | NF-kB expr up | APP 5'UTR act | STAT3 activator | STAT1 blocker
CC1CCc2nc(NC(=O)Cc3cccs3)sc2C1 (stereo not drawn) | 143.0* | -1.7 | 4.34* | 105.0 | 104.6 | -46.5
CCCNC(=O)c1noc2c1CCc1cc(OC)ccc1-2 | 110.3 | 40.5 | 6.07* | 159.5* | 69.2 | -13.5
COc1ccc(N/C(C)=C/C(=O)c2ccccc2)cc1 | 118.5 | 3.6 | 3.43* | 22.6 | 100.3 | -20.9
Cc1ccc(OCCCC(=O)Nc2nc3ccccc3[nH]2)cc1 | 110.9 | 5.9 | 1.27 | -5.0 | 99.2 | -9.8
CCOC(=O)CCSc1cc(C)c2ccccc2n1 | 100.6 | 22.1 | . | -4.4 | 85.5 | -0.2
CCN(CC)S(=O)(=O)c1cc(NC(=O)C(CC(C)C)NC(N)=O)ccc1C (stereo not drawn) | 99.8 | 5.3 | 0.95 | -11.6 | 96.8 | -0.8
COCC1CCN(Cc2nc(-c3cccs3)no2)C1 (stereo not drawn) | 134.8* | 4.8 | . | 48.9 | 101.2 | -37.4
O=C(OC(C(=O)NC1CCCC1)c1ccncc1)C1=Cc2ccccc2OC1 (stereo not drawn) | 90.2 | -0.8 | 1.13 | 5.0 | 104.8 | 10.7
O=C(Oc1c(CN2CCOCC2)cc(Cl)c2cccnc12)c1ccc(F)cc1 | 97.9 | 21.5 | 7.58* | -37.0 | 84.6 | 5.7
CCOC(=O)N1CCN(C(=O)c2cc(-c3ccc(OCC)cc3)nc3ccccc23)CC1 | 146.1* | -0.7 | 3.31* | -78.4 | 102.9 | -50.9
O=C(Nc1nccs1)C(=O)c1c[nH]c2ccccc12 | 132.9* | -32.8 | 2.63 | 50.4 | 136.3* | -35.8
c1ccc(-c2csc3ncnc(NCC4COc5ccccc5O4)c23)cc1 (stereo not drawn) | 64.0 | 83.5* | 1.16 | -18.7 | 31.2 | 38.2*
C/C(=N\NC(=O)COc1ccccc1[N+](=O)[O-])c1cccs1 | 144.2* | -17.3 | 1.9 | 41.2 | 115.2 | -47.6
CCN(CC)c1ccc(/C=C/C(=O)C2C(=O)C=C(C)OC2=O)cc1 (stereo not drawn) | 137.5* | -16.3 | 1.92 | 164.1* | 123.5 | -43.5
C/C(=N\NC(=O)c1c(C)nc2ccccn12)c1ccco1 | 133.5* | -1.9 | 1.92 | 17.6 | 106.0 | -33.4
COc1ccc(C(=O)Nn2cnc3ccccc3c2=O)c(OC)c1 | 141.1* | -3.9 | 1.85 | 26.2 | 107.9 | -44.7
Cc1ccc(OC(=O)c2ccc(S(=O)(=O)N(C)C)cc2)c(-n2nc3ccccc3n2)c1 | 114.5 | -9.9 | 4.48* | 84.7 | 112.1 | -16.3
Cn1ncc([N+](=O)[O-])c1C(=O)n1nnc2ccccc21 | 100.6 | 26.5 | 1.34 | 0.3 | 85.1 | -1.4
COc1cc(/C=C/C(=O)O)cc(S(=O)(=O)N2CCc3ccccc3C2)c1OC | 92.2 | -3.1 | 1.32 | -12.0 | 103.7 | 7.0
Cc1ccnc(NC(=S)NC(=O)/C=C/c2ccco2)c1 | 143.6* | 0.8 | 2.4 | 85.8 | 104.6 | -47.1
NC(=O)Cc1nc(-c2ccc(Br)cc2)cs1 | 103.1 | 3.5 | 1.31 | 12.2 | 99.2 | -3.4
O=C(O)c1ccc(/C=N/Nc2cccc(C(F)(F)F)c2)cc1 | 149.2* | -6.9 | 1.06 | 23.7 | 113.1 | -55.3
Cc1cccc(NC(=O)NC(C)C(c2ccccc2)N2CCN(C)CC2)c1 (stereo not drawn) | 98.7 | -9.2 | 1.25 | -10.5 | 108.5 | 0.3
COc1cccc(NC(=O)C(=O)N2CCOCC2)c1 | 135.8* | -11.8 | 2.58 | . | 112.6 | -39.5
COc1ccccc1-c1nc2ccccc2nc1-c1ccccc1OC | 92.6 | -9.8 | 0.95 | . | 108.6 | 8.3
